Laboratory results as given in ChEMBL document CHEMBL2169837 (J Med Chem, 2012).
In brackets after ≈: the same amount, converted by molar mass. Activity calls are given as the source filed them. The calls are words filed in the database; no cut-off is given here.

How the values were obtained:
[1] = molecular target: T1, Vasopressin V2 receptor (Homo sapiens, UniProt P30518); assay: Antagonist activity at human vasopressin V2 receptor expressed in CHO cells assessed as inhibition of AVP-induced cAMP accumulation after 30 mins by TR-FRET based HTRF assay; assay type: functional, cell-based
T1 sequence (P30518 whole entry): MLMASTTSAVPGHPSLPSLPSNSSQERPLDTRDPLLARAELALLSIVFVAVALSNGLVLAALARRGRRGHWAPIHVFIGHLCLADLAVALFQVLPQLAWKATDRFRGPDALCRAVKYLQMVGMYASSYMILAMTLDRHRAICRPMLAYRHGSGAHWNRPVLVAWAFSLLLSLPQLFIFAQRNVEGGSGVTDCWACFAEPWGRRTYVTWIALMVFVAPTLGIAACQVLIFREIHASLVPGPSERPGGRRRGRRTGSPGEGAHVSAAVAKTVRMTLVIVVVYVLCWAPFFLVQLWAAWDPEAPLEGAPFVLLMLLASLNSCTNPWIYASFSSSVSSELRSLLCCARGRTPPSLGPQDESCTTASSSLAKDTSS
Method in brief: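 CHO cells stably expressing human V2R, 5 × 10^3 per well on polyornithine, used 24 h after seeding. Incubated 30 min at 37 °C with compound (10−12 to 10−5 M) plus phosphodiesterase inhibitor RO 201724 0.1 mM. Antagonist mode run with 1 nM AVP. Cells lysed and cAMP read by HTRF (TR-FRET). Kact/Kinact from three independent experiments in triplicate, mean ± SEM.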

[2] = molecular target: T1, Vasopressin V2 receptor; assay: Agonist activity at human vasopressin V2 receptor expressed in CHO cells assessed as cAMP accumulation after 30 mins by TR-FRET based HTRF assay; assay type: functional, cell-based
Method in brief: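 CHO cells stably expressing human V2R, 5 × 10^3 per well on polyornithine, used 24 h after seeding. Cells lysed and cAMP read by HTRF (TR-FRET). Kact/Kinact from three independent experiments in triplicate, mean ± SEM.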

[3] = Solubility of the compound in HEPES buffer at pH 7.4 after 24 hrs; assay type: physicochemical
Method in brief: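 Solubility measured in pH 7.4 HEPES buffer after 24 h incubation at 22 °C.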

[4] = molecular target: T1, Vasopressin V2 receptor; assay: Displacement of [3H]-AVP from human vasopressin V2 receptor expressed in CHO cells after 30 mins; assay type: cell-based
[5] = molecular target: T2, Oxytocin receptor (Homo sapiens, UniProt P30559); assay: Displacement of [3H]-AVP from human oxytocin receptor expressed in CHO cells after 30 mins; assay type: cell-based
T2 sequence (P30559 whole entry): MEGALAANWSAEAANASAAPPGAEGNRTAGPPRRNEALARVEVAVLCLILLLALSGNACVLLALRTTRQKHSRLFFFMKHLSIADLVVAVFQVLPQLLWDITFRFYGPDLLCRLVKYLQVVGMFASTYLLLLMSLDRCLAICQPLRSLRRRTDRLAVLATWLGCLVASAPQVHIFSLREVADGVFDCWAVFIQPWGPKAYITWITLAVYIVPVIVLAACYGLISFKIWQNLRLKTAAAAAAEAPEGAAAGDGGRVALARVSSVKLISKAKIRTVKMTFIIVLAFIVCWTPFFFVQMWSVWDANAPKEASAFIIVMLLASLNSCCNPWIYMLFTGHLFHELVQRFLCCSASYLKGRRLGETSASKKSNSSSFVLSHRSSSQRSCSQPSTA

[6] = molecular target: T3, Oxytocin receptor (Homo sapiens) (UniProt P30559); assay: Displacement of [3H]-AVP from human oxytocin receptor expressed in CHO cells at 10 uM after 30 mins; assay type: cell-based
T3 sequence (whole entry): T2 sequence (P30559 whole entry)
Method in brief: (§1)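 Human OTR, V1aR or V1bR membranes from CHO cells, [3H]-AVP displacement with compound at a single 10 μM concentration, 30 min at 30 °C in Tris-HCl pH 7.4/MgCl2/BSA buffer.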

[7] = molecular target: T4, Vasopressin V1b receptor (Homo sapiens) (UniProt P47901); assay: Displacement of [3H]-AVP from human vasopressin V1b receptor expressed in CHO cells at 10 uM after 30 mins; assay type: cell-based; method in brief: as §1
T4 sequence (whole entry): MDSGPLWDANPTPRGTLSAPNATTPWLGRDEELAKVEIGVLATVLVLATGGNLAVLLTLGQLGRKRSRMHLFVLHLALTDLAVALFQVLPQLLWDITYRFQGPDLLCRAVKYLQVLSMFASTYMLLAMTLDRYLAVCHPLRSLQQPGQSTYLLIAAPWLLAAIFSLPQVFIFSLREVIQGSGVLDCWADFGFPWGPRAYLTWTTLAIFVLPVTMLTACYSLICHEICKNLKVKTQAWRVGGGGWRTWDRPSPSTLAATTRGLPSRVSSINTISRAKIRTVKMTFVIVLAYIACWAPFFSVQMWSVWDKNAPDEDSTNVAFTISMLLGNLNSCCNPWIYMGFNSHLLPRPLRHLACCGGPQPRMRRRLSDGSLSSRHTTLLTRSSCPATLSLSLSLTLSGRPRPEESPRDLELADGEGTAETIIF

[8] = molecular target: T5, Vasopressin V1b receptor (Homo sapiens, UniProt P47901); assay: Displacement of [3H]-AVP from human vasopressin V1b receptor expressed in CHO cells after 30 mins; assay type: cell-based
T5 sequence (P47901 whole entry): T4 sequence (whole entry)

[9] = molecular target: T6, Vasopressin V1a receptor (Homo sapiens, UniProt P37288); assay: Displacement of [3H]-AVP from human vasopressin V1a receptor expressed in CHO cells at 10 uM after 30 mins; assay type: cell-based; method in brief: as §1
Target sequence in this assay (P37288 whole entry, looked up): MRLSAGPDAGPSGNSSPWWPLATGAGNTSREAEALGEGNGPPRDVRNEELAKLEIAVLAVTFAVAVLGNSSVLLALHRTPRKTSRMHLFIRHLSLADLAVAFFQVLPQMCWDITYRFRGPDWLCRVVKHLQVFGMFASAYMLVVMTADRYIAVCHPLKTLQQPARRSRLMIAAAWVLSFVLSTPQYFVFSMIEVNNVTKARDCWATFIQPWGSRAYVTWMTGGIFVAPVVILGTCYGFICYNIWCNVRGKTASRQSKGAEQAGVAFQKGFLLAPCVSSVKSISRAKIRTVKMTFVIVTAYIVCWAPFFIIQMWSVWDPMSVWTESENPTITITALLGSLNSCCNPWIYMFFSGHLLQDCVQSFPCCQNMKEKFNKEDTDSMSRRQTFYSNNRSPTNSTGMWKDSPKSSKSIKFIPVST

[10] = molecular target: T6, Vasopressin V1a receptor; assay: Displacement of [3H]-AVP from human vasopressin V1a receptor expressed in CHO cells after 30 mins; assay type: cell-based
Target sequence in this assay (P37288 whole entry): as the sequence (P37288 whole entry, looked up) above

[11] = molecular target: T1, Vasopressin V2 receptor; assay: Binding affinity to SNAP-tagged vasopressin V2 receptor expressed in HEK293 cells after 1 hr by TR-FRET assay; assay type: cell-based
Method in brief: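 HEK 293T cells electroporated with SNAP-tag–V2R and grown 48 h. Receptor labeled 1 h at 37 °C with SNAP-Lumi4-Tb (100 nM) or SNAP-RED (300 nM), then washed. Rising fluorescent-ligand concentrations added and incubated overnight at 4 °C. TR-FRET read with excitation 340 nm, emission 620/665 nm. Nonspecific binding taken with 10 μM unlabeled ligand. Kd from saturation, three experiments in triplicate.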

[12] = organism: Homo sapiens; assay: Selectivity ratio of Ki for human oxytocin receptor to Ki for human vasopressin V2 receptor
[13] = molecular target: T7, Muscarinic acetylcholine receptor M1 (Homo sapiens, UniProt P11229); assay: Binding affinity to human muscarinic M1 receptor
T7 sequence (P11229 whole entry): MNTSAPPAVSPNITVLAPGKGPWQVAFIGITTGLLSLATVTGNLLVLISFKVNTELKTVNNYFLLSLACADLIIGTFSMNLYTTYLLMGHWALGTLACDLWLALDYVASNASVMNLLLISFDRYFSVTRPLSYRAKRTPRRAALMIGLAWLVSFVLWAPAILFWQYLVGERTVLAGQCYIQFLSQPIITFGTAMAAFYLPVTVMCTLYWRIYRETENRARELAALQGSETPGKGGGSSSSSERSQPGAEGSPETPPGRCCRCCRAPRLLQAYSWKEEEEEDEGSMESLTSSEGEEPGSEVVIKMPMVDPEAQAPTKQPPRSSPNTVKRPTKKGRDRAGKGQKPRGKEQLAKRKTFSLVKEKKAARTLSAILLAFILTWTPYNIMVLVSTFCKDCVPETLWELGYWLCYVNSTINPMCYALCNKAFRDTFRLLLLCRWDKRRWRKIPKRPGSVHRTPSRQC

CCN(CC)c1ccc2c(-c3ccc(S(=O)(=O)NCCOCCOCCOCCC(=O)NC4CCCN(C(=O)c5ccc(NC(=O)c6ccccc6-c6ccccc6)cc5)c5ccccc54)cc3S(=O)(=O)[O-])c3ccc(=[N+](CC)CC)cc-3oc2c1 (stereo not drawn)
Kb [1]: 0.00891 µM
inhibition [1]: Dose-dependent effect
Activity [2]: inactive
solubility at 24 h [3]: 6.2 µM (≈ 7.47 µg/mL)
Ki [4]: 0.0168 µM

CCN(CC)c1ccc2c(-c3ccc(S(=O)(=O)[O-])cc3S(=O)(=O)NCCOCCOCCOCCn3cc(CNC(=O)CCC(=O)NC4CCCN(C(=O)c5ccc(NC(=O)c6ccccc6-c6ccccc6)cc5)c5ccccc54)nn3)c3ccc(=[N+](CC)CC)cc-3oc2c1 (stereo not drawn)
Ki [5]: > 10 µM
inhibition [6]: < 50%
inhibition [7]: < 50%
Ki [8]: > 10 µM
inhibition [9]: < 50%
Ki [10]: > 10 µM
Kb [1]: 0.00212 µM
inhibition [1]: Dose-dependent effect
Activity [2]: inactive
Ki [4]: 0.0141 µM

CCN(CC)c1ccc2c(-c3ccc(S(=O)(=O)N4CCN(CCC(=O)NC5CCCN(C(=O)c6ccc(NC(=O)c7ccccc7-c7ccccc7)cc6)c6ccccc65)CC4)cc3S(=O)(=O)[O-])c3ccc(=[N+](CC)CC)cc-3oc2c1 (stereo not drawn)
Kb [1]: 0.00203 µM
inhibition [1]: Dose-dependent effect
Activity [2]: inactive
solubility at 24 h [3]: 3.7 µM (≈ 4.23 µg/mL)
Ki [4]: 0.0127 µM

CCN(CC)c1ccc2c(-c3ccc(S(=O)(=O)NCCOCCOCCOCCn4cc(CNC(=O)CCC(=O)NC5CCCN(C(=O)c6ccc(NC(=O)c7ccccc7-c7ccccc7)cc6)c6ccccc65)nn4)cc3S(=O)(=O)[O-])c3ccc(=[N+](CC)CC)cc-3oc2c1 (stereo not drawn)
Ki [5]: > 10 µM
inhibition [6]: < 50%
inhibition [7]: < 50%
Ki [8]: > 10 µM
inhibition [9]: < 50%
Ki [10]: > 10 µM
Kb [1]: 0.00196 µM
inhibition [1]: Dose-dependent effect
Activity [2]: inactive
solubility at 24 h [3]: 2.1 µM (≈ 2.85 µg/mL)
Ki [4]: 0.004 µM

CCN1/C(=C/C=C/C=C/C2=[N+](CC)c3ccc(S(=O)(=O)[O-])cc3C2(C)C)C(C)(CCCC(=O)NCCOCCOCCOCCOCCOCCOCCn2cc(CNC(=O)CCC(=O)NC3CCCN(C(=O)c4ccc(NC(=O)c5ccccc5-c5ccccc5)cc4)c4ccccc43)nn2)c2cc(S(=O)(=O)O)ccc21 (stereo not drawn)
Kd [11]: 0.00253 µM
Kb [1]: 0.00054 µM
inhibition [1]: Dose-dependent effect
Activity [2]: inactive
Ki [4]: 0.0142 µM

O=C(CCC(=O)NC1CCCN(C(=O)c2ccc(NC(=O)c3ccccc3-c3ccccc3)cc2)c2ccccc21)NCc1cn(CCOCCOCCOCCNC(=S)Nc2ccc(-c3c4ccc(=O)cc-4oc4cc(O)ccc34)c(C(=O)O)c2)nn1 (stereo not drawn)
Ratio Ki [12]: 25
Ki [5]: 0.665 µM
inhibition [7]: < 50%
Ki [8]: > 10 µM
inhibition [9]: < 50%
Ki [10]: > 10 µM
Kd [11]: 0.0111 µM
Kb [1]: 0.00078 µM
inhibition [1]: Dose-dependent effect
Activity [2]: inactive
Ki [4]: 0.0261 µM

O=C(CCC1=[N+]2C(C=C1)Cc1ccc(-c3cccs3)n1[B-]2(F)F)NCCN1CCN(CC(=O)N2c3ccccc3C(=O)Nc3cccnc32)CC1 (stereo not drawn)
Ki [13]: > 1 µM
